This note sets out measurements from ChEMBL document CHEMBL3632527 (J Med Chem, 2015).

Data set [1] has as its system T98G. In words: Cytotoxicity against human T98G cells assessed as cell viability in the presence of PK11195 after 48 hrs by cell titer blue staining based fluorescence method. Background: The colour change of resazurin is a common sign of viable cells or microbes.
The subject of data set [2] is T98G. In words: Antiproliferative activity against human T98G cells at 1 to 100 uM incubated for 48 hrs by BrdU enzyme-linked immunosorbent assay. The format is functional, cell-based. A digest of the protocol: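 Basal proliferation of T98G human glioma cells, which carry the Ala147 TSPO genotype without the rs6971 polymorphism, was measured with compounds alone at 1–100 μM.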

Data set [3] deals with T98G. The experiment in a line: Cytotoxicity against human T98G cells assessed as cell viability after 48 hrs by cell titer blue staining based fluorescence method.
Data set [4] has as its target T1, Translocator protein (Homo sapiens, UniProt P30536). In words: Displacement of [3H]PK11195 from TSPO in human HEK293T cell membranes incubated for 90 mins by competition radioligand binding assay. Details: species or system HEK-293T. For orientation: Loss of bound radioactivity is the signal in a displacement assay; it reports binding, not function.
The test system of data set [5] is T98G. The experiment in a line: Potentiation of antiproliferative activity of PK11195 at 100 uM against human T98G cells incubated for 48 hrs by BrdU enzyme-linked immunosorbent assay. The format is functional, cell-based.
Data set [6] addresses T1, Translocator protein. In words: Displacement of [3H]PK11195 from TSPO in human T98G cell membranes incubated for 90 mins by competition radioligand binding assay.
In data set [7] the test system is T98G. The experiment in a line: Potentiation of antiproliferative activity of PK11195 at 62.5 uM against human T98G cells incubated for 48 hrs by BrdU enzyme-linked immunosorbent assay. Type of data set: functional, cell-based.
The subject of data set [8] is T98G. In words: Potentiation of antiproliferative activity of PK11195 at 10 uM against human T98G cells incubated for 48 hrs by BrdU enzyme-linked immunosorbent assay. The format is functional, cell-based.
The subject of data set [9] is T98G. In words: Potentiation of antiproliferative activity of PK11195 against human T98G cells incubated for 48 hrs by BrdU enzyme-linked immunosorbent assay. Type of data set: functional, cell-based.

SMILES strings stand for the structures. Activity calls are given as the source filed them. The rule behind the calls is not given here.

One may read the Ki as the equilibrium dissociation constant of an inhibitor or competing ligand from its target. High values mean lower affinity, low ones higher affinity. Usually EC50 stands for the concentration that produces a half-maximal response.

T1 sequence (P30536 whole entry): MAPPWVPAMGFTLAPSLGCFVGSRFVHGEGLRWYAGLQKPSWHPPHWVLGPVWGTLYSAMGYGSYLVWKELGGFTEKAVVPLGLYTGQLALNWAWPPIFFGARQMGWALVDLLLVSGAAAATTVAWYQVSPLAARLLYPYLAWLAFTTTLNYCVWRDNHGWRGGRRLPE

For `CCN(CC)C(=O)Cn1c(-c2ccc(OC)cc2)nc2c(C)nc(C)nc21`, the Activity result in the data set on T98G [1] and with T98G [3] was “Non-toxic” in each case. Besides, the result in the data set on T98G [2] and in the data set on T98G [5] was inactive. The Ki on Translocator protein [4] and at Translocator protein [6] was greater than 10000 nM each time.

Take `CCN(CC)C(=O)Cn1c(-c2ccc(OC)cc2)nc2c(C)cc(C)nc21`: the Activity result with T98G [1] and in the data set on T98G [3] was “Non-toxic” throughout. The result with T98G [2] and in the data set on T98G [5] was inactive. The Ki at Translocator protein [4] was 29.1 nM; on Translocator protein [6] it was 144 nM.

Regarding `CCN(CC)C(=O)Cc1c(-c2ccc(OC)cc2)nn2c(C)cc(C)nc12`, the Activity result with T98G [1] and with T98G [3] was “Non-toxic” each time. Also, the result in the data set on T98G [2] and in the data set with T98G [5] was inactive.

Consider `CCN(CC)C(=O)Cn1c(-c2ccc(OC)cc2)nc2c(C)cc(C)cc21`, for which the Activity result in the data set with T98G [1] and in the data set on T98G [3] was “Non-toxic” in each case. Also, the outcome in the data set on T98G [2] was inactive. The Ki is 224 nM at Translocator protein [4] and 398 nM on Translocator protein [6]. For the same molecule, in the data set on T98G [7], the result was Active.

On to `CCN(CC)C(=O)Cn1c(-c2ccc(OC)cc2)cc2c(C)cc(C)cc21`, for which the result in the data set with T98G [8] was Active. Besides, the Activity entry with T98G [1] and in the data set on T98G [3] was “Non-toxic” throughout. Further, the EC50 in the data set with T98G [9] is 14700 nM. In the data set with T98G [2], the outcome was inactive. For the same molecule, the Ki on Translocator protein [4] came to 28.1 nM; at Translocator protein [6], 806 nM.
